Compounds with a hit are over-represented: about 3.1% of the library has one in this group of screens.
KCNQ1 inh: blocks the human KCNQ1 potassium channel; hit rate 1.3% among 310,000; AID 2642; B-score at 10 µM; CHO-K1 KCNQ1, FluxOR thallium flux fluorescence; hits give high values; P51787;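 active = compounds whose thallium flux B-score, printed positive for inhibition, exceeds three library SD while starting fluorescence stays within three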;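 also: channel opened by potassium depolarization with thallium stimulus after 20 min compound exposure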
Target sequence (P51787 whole entry, looked up): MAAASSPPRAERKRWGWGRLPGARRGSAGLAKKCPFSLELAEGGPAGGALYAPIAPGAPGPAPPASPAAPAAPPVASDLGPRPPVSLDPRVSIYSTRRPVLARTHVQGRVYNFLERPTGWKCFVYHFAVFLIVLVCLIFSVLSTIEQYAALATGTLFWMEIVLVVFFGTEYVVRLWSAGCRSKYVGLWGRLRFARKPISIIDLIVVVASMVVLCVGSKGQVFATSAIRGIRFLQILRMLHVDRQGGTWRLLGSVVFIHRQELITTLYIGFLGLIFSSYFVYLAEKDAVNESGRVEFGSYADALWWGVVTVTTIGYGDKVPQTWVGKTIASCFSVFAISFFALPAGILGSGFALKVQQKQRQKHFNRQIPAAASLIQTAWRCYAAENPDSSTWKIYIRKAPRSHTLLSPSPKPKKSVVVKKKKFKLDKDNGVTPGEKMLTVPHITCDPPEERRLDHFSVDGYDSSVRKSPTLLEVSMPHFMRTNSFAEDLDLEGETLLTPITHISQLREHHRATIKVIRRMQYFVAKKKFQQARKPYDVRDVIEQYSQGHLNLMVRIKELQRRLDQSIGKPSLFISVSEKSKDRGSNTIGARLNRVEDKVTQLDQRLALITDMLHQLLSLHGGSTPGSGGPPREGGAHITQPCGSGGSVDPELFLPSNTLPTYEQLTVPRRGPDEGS
hERG rescue: shields human hERG channel from block by proarrhythmic agents; Q12809; CHO-hERG, FluxOR thallium flux, dofetilide IC70 present; activation (rescue from dofetilide block), less the hit threshold, % at 10 µM; hit rate 0.51% among 310,000; AID 1511;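 active = activation above the mean of controls blocked by dofetilide plus 5 SD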;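 also: thallium influx through hERG after potassium depolarization seen as dye fluorescence rise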
KCNK9 inh: human KCNK9 channel inhibition. Q9NPC2. HEK293 KCNK9, FluxOR thallium flux fluorescence; hits give low values. B-score at 10 µM. hit rate 1.2% among 310,000. AID 488922;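 active = ratio B-score over 3 SD below the library mean, with starting fluorescence within 5 SD of its mean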;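 also: negative B-score means less thallium flux so channel inhibition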
KCNQ1 act: human KCNQ1 channel potentiation or activation; CHO-K1 KCNQ1, thallium flux FluxOR fluorescence; hits give high values; B-score at 10 µM; hit rate 0.35% among 310,000; AID 2648;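 active = fluorescence ratio B-score, a plate-corrected score, at least three library SD, with initial intensity B-score within 5 SD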
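Assay system: stable KCNQ1 CHO-K1 line; medium: assay buffer, equal DMSO in all wells; timing: 90 min dye loading and 20 min compound exposure, both at room temperature; technique: kinetic FluxOR thallium fluorescence, 10-s 1-Hz baseline, 110-s post-stimulus read; read-out basis: B score of baseline-normalized fluorescence ratio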
KCNK3 block: human KCNK3 channel inhibition, primary screen | CHO-KCNK3 thallium flux, FluxOR fluorescence; hits give low values | B-score at 10 µM | hit rate 0.84% among 340,000;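 active = B-score under library mean minus 4 SD, starting fluorescence ratio at most library mean plus 5 SD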;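 also: more negative B-score means stronger inhibition of thallium flux through KCNK3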
KCNK9 inh conf: human KCNK9 inhibitor confirmation; shares compounds with KCNK9 inh; HEK293 KCNK9 cells, FluxOR thallium flux fluorescence; inhibition, % at 10 µM; hit rate 43% among 4,900; AID 492992;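 active = thallium signal inhibited by more than 5 SD of the compound-free buffer control wells, on both duplicate plates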;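 also: 0% = assay buffer control wells without compound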
Kir21 sel: tests whether KCNK9 modulators also affect mouse Kir2.1. shares compounds with KCNK9 inh. Kir2.1 cells, FluxOR thallium flux fluorescence. AID 492993. inhibition, % at 10 µM. hit rate 4% among 4,900;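 active = thallium signal drop more than 5 SD beyond the mean of the no-compound control wells, seen in both duplicate plates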;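 also: signal is fluorescence rise after thallium addition divided by baseline fluorescence; plate controls were assay buffer only for no effect and full block by chlorpromazine control for full effect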
HEK293 Tl ctr: second counter-screen for KCNK9 modulators: effect in non-induced cells; non-induced KCNK9-HEK293, FluxOR thallium flux; shares compounds with KCNK9 inh; hit rate 40% among 4,900; inhibition, % at 10 µM;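 active = thallium signal drop beyond 5 SD of the untreated control mean, on both duplicate plates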;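 also: plate controls were buffer only IC0 wells for no effect and SID17386958 at its maximal inhibitory level for full effect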
Numbers without * were called inactive.

How did O=C(O)c1cc(NN=Nc2ccc(Br)cc2)cc([N+](=O)[O-])c1 do in these assays?
KCNQ1 inh: inactive; hERG rescue: -11.4; KCNK9 inh: inactive; KCNQ1 act: inactive; KCNK3 block: inactive; KCNK9 inh conf: inactive; Kir21 sel: inactive; HEK293 Tl ctr: inactive

What do the screens show for `COc1ccc(OC)c(NC(=O)NNC(=O)COc2ccc(F)cc2F)c1`?
KCNQ1 inh: inactive; hERG rescue: -6.0; KCNK9 inh: inactive; KCNQ1 act: inactive; KCNK3 block: inactive

What do the screens show for `CCOc1ccc2[nH]c3c(=O)n(CCc4ccc(OC)cc4)cnc3c2c1`?
KCNQ1 inh: inactive; hERG rescue: -6.1; KCNK9 inh: inactive; KCNQ1 act: inactive; KCNK3 block: inactive

Results for OC(COC1CCCCC1)CN1CCCCC1 (stereo unspecified) ?
KCNQ1 inh: inactive; hERG rescue: -2.9; KCNK9 inh: inactive; KCNQ1 act: inactive; KCNK3 block: inactive

Results for N#CC1=C2SCN(c3ccccc3)CN2C(=O)CC1c1c(Cl)cccc1Cl (stereo unspecified) ?
KCNQ1 inh: inactive; hERG rescue: -16.6; KCNK9 inh: inactive; KCNQ1 act: inactive; KCNK3 block: inactive; KCNK9 inh conf: inactive; Kir21 sel: inactive; HEK293 Tl ctr: inactive

What do the screens show for `Cc1ccc(SCCNC(=S)Nc2ccccc2)cc1`?
KCNQ1 inh: inactive; hERG rescue: -13.7; KCNK9 inh: inactive; KCNQ1 act: inactive; KCNK3 block: inactive

What do the screens show for `O=S(=O)(Nc1nc(SCc2ccc(Cl)cc2)n[nH]1)c1ccc(F)cc1`?
KCNQ1 inh: inactive; hERG rescue: -6.0; KCNK9 inh: -11.3*; KCNQ1 act: inactive; KCNK3 block: inactive; KCNK9 inh conf: 28.0%*; Kir21 sel: 38.0%*; HEK293 Tl ctr: 42.5%*

What do the screens show for `O=C(NCC1CCCO1)c1cc2c([nH]c3ccccc32)c(-c2cccc(Cl)c2)n1` (stereo unspecified)?
KCNQ1 inh: 12*; hERG rescue: -35.0; KCNK9 inh: -10.8*; KCNQ1 act: inactive; KCNK3 block: inactive; KCNK9 inh conf: inactive; Kir21 sel: inactive; HEK293 Tl ctr: inactive

What do the screens show for `CC[C@@H](C(=O)[C@@H](C)[C@@H](O)[C@H](C)[C@@H]1O[C@@H]([C@@H](CC)C(=O)O)CC[C@@H]1C)[C@H]1O[C@]2(C=C[C@@H](O)[C@]3(CC[C@@](C)([C@H]4CC[C@](O)(CC)[C@H](C)O4)O3)O2)[C@H](C)C[C@@H]1C`?
KCNK3 block: inactive

What do the screens show for `Cc1ccc2nc(NNC(=O)c3ccc(S(=O)(=O)N4CCc5ccccc5C4)cc3)sc2c1`?
KCNQ1 inh: 7*; hERG rescue: -3.6; KCNK9 inh: inactive; KCNQ1 act: inactive; KCNK3 block: inactive; KCNK9 inh conf: inactive; Kir21 sel: inactive; HEK293 Tl ctr: inactive

How did CC(SC1=NCCS1)C(=O)Nc1nnc(-c2ccc(Br)cc2)s1 (stereo unspecified) do in these assays?
KCNQ1 inh: inactive; hERG rescue: -5.7; KCNK9 inh: -17.9*; KCNQ1 act: inactive; KCNK3 block: inactive; KCNK9 inh conf: inactive; Kir21 sel: inactive; HEK293 Tl ctr: 22.5%*

How did COc1ccccc1C(=O)NCCC(=O)Nc1ccc(S(=O)(=O)N2CC(C)CC(C)C2)cc1 (stereo unspecified) do in these assays?
KCNK3 block: inactive

How did C=Cc1ccc(Cn2nc(-c3ccc(C)cc3)ccc2=O)cc1 do in these assays?
KCNQ1 inh: inactive; hERG rescue: -4.7; KCNK9 inh: inactive; KCNQ1 act: inactive; KCNK3 block: inactive; KCNK9 inh conf: inactive; Kir21 sel: inactive; HEK293 Tl ctr: inactive

What do the screens show for `CC(C(=O)N1c2ccccc2CCc2ccccc21)n1nnc(-c2ccc(N(C)C)cc2)n1` (stereo unspecified)?
KCNQ1 inh: inactive; hERG rescue: -1.6; KCNK9 inh: inactive; KCNQ1 act: inactive; KCNK3 block: inactive

What do the screens show for `COc1ccccc1CNC(=O)c1cc(S(=O)(=O)N2CCCCC2)c[nH]1`?
KCNQ1 inh: inactive; hERG rescue: -13.6; KCNK9 inh: inactive; KCNQ1 act: inactive; KCNK3 block: inactive

What do the screens show for `CC1Cc2ccccc2N1C(=O)C1CCCN(S(=O)(=O)c2cccc3nsnc23)C1` (stereo unspecified)?
KCNQ1 inh: inactive; hERG rescue: -9.5; KCNK9 inh: inactive; KCNQ1 act: inactive; KCNK3 block: inactive; KCNK9 inh conf: inactive; Kir21 sel: inactive; HEK293 Tl ctr: inactive

What do the screens show for `Cc1ccc(OCCCCN(C)Cc2ccccc2)c(Br)c1`?
KCNQ1 inh: inactive; hERG rescue: -13.9; KCNK9 inh: inactive; KCNQ1 act: inactive; KCNK3 block: inactive; KCNK9 inh conf: inactive; Kir21 sel: 79.5%*; HEK293 Tl ctr: inactive

How did COc1ccccc1-c1cn[nH]c1-c1ccc(OCc2ccc([N+](=O)[O-])cc2)cc1O do in these assays?
KCNQ1 inh: inactive; hERG rescue: -7.6; KCNK9 inh: inactive; KCNQ1 act: inactive; KCNK3 block: inactive

Results for CCOc1cc(CN2CCN(c3cccc(C(F)(F)F)c3)CC2)ccc1O ?
KCNQ1 inh: inactive; hERG rescue: -21.1; KCNK9 inh: inactive; KCNQ1 act: inactive; KCNK3 block: inactive; KCNK9 inh conf: inactive; Kir21 sel: inactive; HEK293 Tl ctr: inactive

How did Cc1ccc(SCCN2CCN(Cc3ccccc3)CC2)cc1 do in these assays?
KCNQ1 inh: inactive; hERG rescue: -8.5; KCNK9 inh: inactive; KCNQ1 act: inactive; KCNK3 block: inactive; KCNK9 inh conf: inactive; Kir21 sel: inactive; HEK293 Tl ctr: inactive

How did CCc1nc(SCC(=O)Nc2ccc(Br)cn2)n[nH]1 do in these assays?
KCNQ1 inh: inactive; hERG rescue: -8.8; KCNK9 inh: inactive; KCNQ1 act: inactive; KCNK3 block: inactive

Results for CC(C(=O)O)N(c1ccccc1Cl)S(C)(=O)=O (stereo unspecified) ?
KCNK3 block: inactive

How did CC(N=C1NS(=O)(=O)c2ccccc21)C(=O)NCc1ccncc1 (stereo unspecified) do in these assays?
KCNK3 block: inactive

How did CC(O)CNc1nc2sc3c(c2c(=O)n1CCc1ccccc1)CCCCC3 (stereo unspecified) do in these assays?
KCNQ1 inh: inactive; hERG rescue: -11.8; KCNK9 inh: inactive; KCNQ1 act: inactive; KCNK3 block: inactive; KCNK9 inh conf: inactive; Kir21 sel: inactive; HEK293 Tl ctr: inactive

Results for CCCCCCN(C(=O)CCCN1C(=O)NC(c2ccc([N+](=O)[O-])cc2)C(C(=O)OCc2ccccc2)=C1C)C(C)C(=O)NCCCC (stereo unspecified) ?
KCNK3 block: inactive

From PubChem
